Experimental data from paper PMC6220817 (Chemistry (Weinheim an Der Bergstrasse, Germany), 2018).
One block for each molecule: values may come before it. Ends that are not written are not given here. TMR‑5‑maleimide = tetramethylrhodamine-5-maleimide

Experiments:
tubulin [1] = conditions: Reported value for the binding to tubulin; cited from earlier work
tubulin [2] = target: tubulin (Sus scrofa, UniProt P02550+P02554); assay: Turbidity measurement of tubulin polymerization; type: biochemical, porcine; conditions: 10 μM compound, 4 μM tubulin, 1 mM GTP; for Stability of treated microtubules on cooling (turbidity): cooled to 4 °C for 15 min; for Turbidity (optical density at 350 nm) / tubulin polymerization: BRB80, 37 °C, 60 min
Outline: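 Porcine brain tubulin (4 μM) with 1 mM GTP in BRB80 (80 mM PIPES pH 6.9, 1 mM MgCl2, 1 mM EGTA) at 37 °C. Test compound or taxol at 10 μM, or none. OD350 read by UV/Vis every 1 min for 60 min. Samples then held at 4 °C for 15 min and read again.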

[3] = target: tubulin (α‐ and β‐tubulin dimer) (porcine (purified from porcine brain)) (UniProt P02550); assay: equilibrium dialysis
Sequence of tubulin (α‐ and β‐tubulin dimer) (porcine (purified from porcine brain)) (P02550 whole entry, chain 1 of 2): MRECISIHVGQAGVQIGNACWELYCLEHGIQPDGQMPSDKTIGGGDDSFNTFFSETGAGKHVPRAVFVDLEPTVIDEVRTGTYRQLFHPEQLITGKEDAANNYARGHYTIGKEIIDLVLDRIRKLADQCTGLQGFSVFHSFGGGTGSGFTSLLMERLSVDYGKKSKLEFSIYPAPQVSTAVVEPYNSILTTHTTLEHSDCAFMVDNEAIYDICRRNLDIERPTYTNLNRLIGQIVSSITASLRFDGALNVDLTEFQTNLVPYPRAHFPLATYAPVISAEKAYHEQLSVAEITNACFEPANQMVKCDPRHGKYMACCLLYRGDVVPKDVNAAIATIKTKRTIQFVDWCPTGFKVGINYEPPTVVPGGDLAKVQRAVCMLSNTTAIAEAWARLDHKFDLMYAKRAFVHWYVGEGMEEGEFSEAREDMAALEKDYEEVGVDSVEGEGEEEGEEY
Sequence of tubulin (α‐ and β‐tubulin dimer) (porcine (purified from porcine brain)) (P02554 whole entry, chain 2 of 2, further chain): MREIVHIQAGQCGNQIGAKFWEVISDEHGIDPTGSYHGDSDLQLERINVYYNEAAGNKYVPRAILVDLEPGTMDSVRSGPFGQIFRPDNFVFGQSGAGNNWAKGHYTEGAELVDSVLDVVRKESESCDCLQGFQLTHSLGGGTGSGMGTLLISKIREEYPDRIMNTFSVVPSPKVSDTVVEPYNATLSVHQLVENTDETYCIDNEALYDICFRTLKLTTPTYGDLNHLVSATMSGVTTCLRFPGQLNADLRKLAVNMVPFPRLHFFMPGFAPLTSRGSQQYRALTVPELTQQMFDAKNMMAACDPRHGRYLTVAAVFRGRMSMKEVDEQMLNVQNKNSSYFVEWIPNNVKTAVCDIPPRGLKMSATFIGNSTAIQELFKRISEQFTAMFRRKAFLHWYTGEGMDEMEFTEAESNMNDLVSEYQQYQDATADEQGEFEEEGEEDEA

Sequence of tubulin (Sus scrofa, UniProt P02550+P02554) (P02554 whole entry): as the sequence (P02554 whole entry, chain 2 of 2, further chain) above
Sequence of tubulin (Sus scrofa, UniProt P02550+P02554) (P02550 whole entry): as the sequence (P02550 whole entry, chain 1 of 2) above

- Stability of treated microtubules on cooling (turbidity) (tubulin [2]): remained stable
Molecule: CC(=O)O[C@H]1C(=O)[C@@]2(C)[C@H]([C@H](OC(=O)c3ccccc3)[C@]3(O)C[C@H](OC(=O)[C@H](O)[C@@H](NC(=O)c4ccccc4)c4ccccc4)C(C)=C1C3(C)C)[C@]1(OC(C)=O)CO[C@@H]1C[C@@H]2O [taxol, reference compound]

- Turbidity (optical density at 350 nm) / tubulin polymerization (tubulin [2]): increases the turbidity
- Stability of treated microtubules on cooling (turbidity) (tubulin [2]): completely depolymerized
Molecule: H-CGGGKKHVPGGGSVQIVYKPVDL-OH [2N]

- Turbidity (optical density at 350 nm) / tubulin polymerization (tubulin [2]): less effective
Molecule: H-KKHVPGGGSVQIVYKPVDLGGGC-OH [2C]

- Turbidity (optical density at 350 nm) / tubulin polymerization (tubulin [2]): less effective
Molecule: H‐Cys(Trt)‐Gly‐Gly‐Gly‐Lys(Boc)‐His(Trt)‐Gln(Trt)‐Pro‐Gly‐Gly‐Gly‐Lys(Boc)‐Val‐Gln(Trt)‐Ile‐Ile‐Asn(Trt)‐Lys(Boc)‐Lys(Boc)‐Leu‐Asp(OtBu)‐Leu‐Alko‐PEG resin [1N]

- Kd [3]: 3.4 µM
B1: 1N‐TMR (peptide)
peptide: C(TMR‑5‑maleimide)GGGKHQPGGGKVQIINKKLDL

Further lines, the molecule ahead of its results:

Molecule: CC(=O)O[C@H]1C(=O)[C@@]2(C)[C@H]([C@H](OC(=O)c3ccccc3)[C@]3(O)C[C@H](OC(=O)[C@H](O)[C@@H](NC(=O)c4cccc(N(C)C)c4)c4ccccc4)C(C)=C1C3(C)C)[C@]1(OC(C)=O)CO[C@@H]1C[C@@H]2O [Taxol derivative, N‐debenzoyl‐N‐[3‐(dimethylamino)benzoyl]taxol]
- Kd (tubulin [1]): 49 µM

Molecule: H-KHQPGGGKVQIINKKLDLGGGC-OH [1C]
- Turbidity (optical density at 350 nm) / tubulin polymerization (tubulin [2]): less effective

B2: 1C‐TMR (peptide)
peptide: KHQPGGGKVQIINKKLDLGGGC(TMR‑5‑maleimide)
- Kd [3]: 16.7 µM
